Assay results as given in PubChem BioAssay AID651654 (Broad Institute, 2012).
Among all 360,000 compounds or so, about 740 (0.21%) were called active. The sample holds actives, similar compounds and a random draw of the others, so the mix is not that of the screen. Unmarked numbers belong to inactive results.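 The calls were made as follows: active = mean lysis activity across replicates of at least 80%, whatever share of replicates individually reach that level; inactive = mean lysis activity below 80%.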

test: Cryptococcus neoformans cell lysis inducers, primary screen, AK release luminescence, single concentration (AID 651654); details: C. neoformans lysis, adenylate kinase release luminescence, 4 h; at 15 µM; active compounds read high; normalised: neutral wells 0, clomiphene wells 100
Method in brief: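 Schedule: static 4 h at 37 °C with compound, 1 h detection; system: C. neoformans cells; benchmarks: Clomiphene as positive control; buffer or medium: fresh YPD medium; measure: luminescence rise reflecting yeast cell lysis; measured by: luminescent adenylate kinase detection reagent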

Row | SMILES | lysis activity
1 | C[C@H](CO)N1C[C@H](C)[C@H](CN(C)C(=O)Nc2ccc(C(F)(F)F)cc2)Oc2ccc(NC(=O)C3CC3)cc2C1=O | 8.67%
2 | C[C@H](CO)N1C[C@H](C)[C@@H](CN(C)Cc2ccc(Oc3ccccc3)cc2)Oc2cc(-c3ccncc3)ccc2S1(=O)=O | -0.269%
3 | N#C[C@@H]1[C@@H](c2ccccc2)[C@@H](CO)N1C(=O)Cc1ccccc1 | 116% (active)
4 | C[C@H]1CN([C@@H](C)CO)C(=O)c2cc(NS(C)(=O)=O)ccc2O[C@H]1CN(C)C(=O)Nc1ccc(C(F)(F)F)cc1 | 2.09%
5 | CC(=O)N1[C@H](CO)[C@@H](c2ccc(-c3ccc(F)cc3)cc2)[C@H]1CNC(=O)C1CC1 | -1.15%
6 | Cc1noc(C)c1NC(=O)Nc1ccc2c(c1)C(=O)N([C@@H](C)CO)C[C@H](C)[C@H](CN(C)CC1CCCCC1)O2 | 80.5% (active)
7 | C[C@H](CO)N1C[C@H](C)[C@@H](CN(C)C(=O)c2ccncc2)Oc2ncc(-c3ccncc3)cc2C1=O | -2.74%
8 | COc1cccc(S(=O)(=O)N(C)C[C@@H]2Oc3ncc(-c4cccc(C(=O)N(C)C)c4)cc3C(=O)N([C@H](C)CO)C[C@@H]2C)c1 | 2.06%
9 | COc1cccc(S(=O)(=O)N2C[C@@H](O)COC[C@@H]3O[C@H](CC(=O)N4CCN(C)CC4)CC[C@H]32)c1 | 86.2% (active)
10 | CO[C@@H]1CN(C)C(=O)c2ccc(NC(=O)Nc3c(C)noc3C)cc2OC[C@@H](C)NC[C@H]1C | -0.469%
11 | CCC(=O)N1[C@@H]2c3ccc(-c4cccnc4)c(=O)n3C[C@H]1[C@H](CO)[C@H]2C(=O)N1CCc2ccccc2C1 | -6.94%
12 | COc1cccc(S(=O)(=O)Nc2ccc3c(c2)[C@H]2C[C@H](CC(=O)O)O[C@H](CO)[C@H]2O3)c1 | -0.106%
13 | CO[C@H]1CN(C)C(=O)c2ccc(NC(=O)Cc3ccccc3)cc2OC[C@@H](C)N(C(C)=O)C[C@H]1C | 69.9%
14 | COc1ccc(NC(=O)N(C)C[C@@H]2OCCCC[C@@H](C)Oc3ccc(NS(=O)(=O)c4c(C)noc4C)cc3C(=O)N([C@H](C)CO)C[C@@H]2C)cc1 | -3%
15 | CCNC(=O)C[C@@H]1CC[C@H]2[C@@H](COc3ccc(NC(=O)c4ccccc4Cl)cc3C(=O)N2C)O1 | 13.7%
16 | Cn1cnc(CCNC(=O)C[C@@H]2CC[C@@H]3[C@H](COC[C@@H](O)CN3C(=O)Nc3ccccc3)O2)c1 | 1.75%
17 | CO[C@H]1CN(C)C(=O)c2cc(NS(=O)(=O)CC(F)(F)F)ccc2OC[C@@H](C)N(Cc2nccs2)C[C@@H]1C | 0.476%
18 | CC(C)NC(=O)N[C@@H]1C=C[C@@H](CC(=O)N2CCCCC2)O[C@@H]1CO | 1.39%
19 | C[C@@H]1CN([C@H](C)CO)C(=O)c2cc(C#CC3CC3)cnc2O[C@@H]1CN(C)Cc1cccc(C(=O)O)c1 | -8.03%
20 | C/C=C/c1ccc2c(c1)O[C@H](CN(C)C(=O)Nc1ccc(OC)cc1)[C@@H](C)CN([C@H](C)CO)S2(=O)=O | -3.44%
21 | C[C@H]1CCCCO[C@H](CN(C)S(=O)(=O)c2cn(C)cn2)[C@@H](C)CN([C@@H](C)CO)C(=O)c2cc(NC(=O)C3CCCCC3)ccc2O1 | -1.38%
22 | CO[C@@H]1CN(C)C(=O)c2ccc(NS(=O)(=O)c3ccc(Cl)cc3)cc2OC[C@H](C)N(C(=O)NC(C)C)C[C@H]1C | -5.3%

Row | SMILES | lysis activity
23 | CCCN(C)C[C@@H]1OCCCC[C@H](C)Oc2ccc(NS(=O)(=O)c3ccc(C)cc3)cc2C(=O)N([C@H](C)CO)C[C@@H]1C | 98.4% (active)
24 | COc1ccc(CN2[C@@H](CO)[C@@H]3c4ccccc4N(C(=O)Nc4ccccc4)C[C@@H]32)cc1 | 0.269%
25 | Cc1noc(C)c1S(=O)(=O)Nc1ccc2c(c1)CC(=O)N([C@H](C)CO)C[C@H](C)[C@H](CN(C)S(=O)(=O)c1cn(C)cn1)O2 | -4.65%
26 | Cc1ccc(S(=O)(=O)Nc2ccc3c(c2)C(=O)N([C@H](C)CO)C[C@@H](C)[C@@H](CN(C)S(C)(=O)=O)OCCCC[C@@H](C)O3)cc1 | -3.44%
27 | Cc1noc(C)c1NC(=O)Nc1ccc2c(c1)C(=O)N([C@@H](C)CO)C[C@@H](C)[C@H](CN(C)C)O2 | -2.64%
28 | CC(C)NC(=O)N(C)C[C@H]1Oc2c(NC(=O)c3ccncc3)cccc2C(=O)N([C@@H](C)CO)C[C@H]1C | -2.5%
29 | C[C@@H](NC(=O)C[C@H]1C=C[C@@H](NC(=O)CN2CCOCC2)[C@@H](CO)O1)c1ccccc1 | 18.8%
30 | CCC(=O)N(C)C[C@@H]1Oc2cc(C#C[C@H](C)O)ccc2S(=O)(=O)N([C@H](C)CO)C[C@@H]1C | -0.573%
31 | CC(C)NC(=O)N[C@H]1CC[C@H](CC(=O)NC2Cc3ccccc3C2)O[C@H]1CO | -0.817%
32 | C/C=C/c1ccc2c(c1)O[C@@H](CN(C)C(=O)NC1CCCC1)[C@@H](C)CN([C@H](C)CO)S2(=O)=O | -13.9%
33 | CNC[C@H]1Oc2cc(C#Cc3ccccn3)ccc2S(=O)(=O)N([C@H](C)CO)C[C@@H]1C | -3.09%
34 | Cc1cccc(S(=O)(=O)N2CC[C@@H]3[C@H]2c2cc(C#Cc4ccc(F)cc4)ccc2N[C@@H]3CO)c1 | -3.22%
35 | C[C@@H]1CN([C@H](C)CO)S(=O)(=O)c2ccc(-c3cncnc3)cc2O[C@@H]1CN(C)Cc1ccccn1 | -14.8%
36 | C[C@@H]1CN([C@@H](C)CO)C(=O)Cc2cc(NC(=O)Nc3ccc4c(c3)OCO4)ccc2O[C@@H]1CN(C)CC1CCCCC1 | 5.47%
37 | Cc1cc(C(=O)Nc2ccc3c(c2)C(=O)N(C)[C@@H]2CC[C@@H](CC(=O)NC4CCCC4)O[C@@H]2CO3)no1 | 1.38%
38 | C[C@H]1CN([C@@H](C)CO)C(=O)c2cccc(NC(=O)Nc3ccccc3)c2O[C@@H]1CN(C)S(C)(=O)=O | 0.333%
39 | C[C@H](CO)N1C[C@H](C)[C@H](CN(C)C)Oc2c(NC(=O)C3CCOCC3)cccc2C1=O | -4.63%
40 | C[C@@H]1CCCCO[C@H](CN(C)S(C)(=O)=O)[C@@H](C)CN([C@H](C)CO)C(=O)c2cc(NC(=O)Nc3ccc4c(c3)OCO4)ccc2O1 | 50.4%
41 | CCCNC(=O)Nc1ccc2c(c1)OC[C@H](C)N(Cc1ccccc1)C[C@H](C)[C@H](OC)CN(C)C2=O | -0.367%
42 | CCCNC(=O)N1C[C@H](C)[C@@H](OC)CN(C)C(=O)c2ccc(NS(C)(=O)=O)cc2OC[C@@H]1C | 0.827%
43 | COc1ccccc1CNC(=O)C[C@H]1CC[C@@H]2[C@H](COC[C@H](O)CN2Cc2ccccc2)O1 | -1.1%
44 | C[C@@H]1CN([C@H](C)CO)C(=O)CCCn2nncc2CO[C@@H]1CN(C)C | -1.91%

Row | SMILES | lysis activity
45 | O=C(Nc1ccc(F)cc1)N1C[C@@H]2[C@H](c3ccccc31)[C@H](CO)N2Cc1ccccc1 | -1.33%
46 | C[C@@H]1CN([C@@H](C)CO)C(=O)c2cccc(NC(=O)Nc3ccc(C(F)(F)F)cc3)c2O[C@@H]1CN(C)S(=O)(=O)c1ccc(F)cc1 | 28.4%
47 | C[C@H]1CN([C@@H](C)CO)C(=O)c2ccccc2-c2ccccc2CO[C@H]1CN(C)S(=O)(=O)c1ccccc1C#N | 1.59%
48 | CCCNC(=O)[C@@H]1[C@@H](CO)[C@@H]2Cn3c(cccc3=O)[C@H]1N2C(=O)Nc1cc(F)ccc1F | 92.3% (active)
49 | C[C@@H]1CN([C@@H](C)CO)C(=O)c2cc(NS(=O)(=O)c3cn(C)cn3)ccc2O[C@@H](C)CCCCO[C@@H]1CN(C)Cc1ccncc1 | -2.55%
50 | Cc1noc(C)c1NC(=O)Nc1ccc2c(c1)CC(=O)N([C@@H](C)CO)C[C@H](C)[C@@H](CN(C)CC1CCCCC1)O2 | 4.38%
51 | C[C@H](CO)N1C[C@H](C)[C@H](CN(C)S(C)(=O)=O)Oc2ccc(NC(=O)Nc3ccc(F)cc3)cc2C1=O | 0.358%
52 | COc1cccc(NC(=O)N2CC[C@@H]3[C@@H](CO)N(C)c4ccc(-c5cccc(F)c5)cc4[C@@H]32)c1 | -11.2%
53 | CO[C@@H]1CN(C)C(=O)c2ccc(NC(=O)C3CCC3)cc2OC[C@H](C)NC[C@H]1C | 1.85%
54 | Cc1cccc(CN(C)C[C@@H]2OCc3cn(nn3)CCCC(=O)N([C@@H](C)CO)C[C@H]2C)c1 | -1.37%
55 | N#C[C@H]1[C@H](c2ccc(-c3ccccc3)cc2)[C@@H](CO)N1C(=O)Cc1ccccc1 | 0.774%
56 | CN1c2ccc(C3=CCCCC3)cc2[C@H]2[C@H](CCN2S(=O)(=O)c2ccccc2)[C@@H]1CO | 0.27%
57 | C[C@H]1CN([C@@H](C)CO)C(=O)Cc2cc(NC(=O)Nc3cccc4ccccc34)ccc2O[C@@H]1CN(C)C | 5.63%
58 | CN1CCN(C(=O)c2cc3c(c(-c4cccc(-c5ccc(C(=O)N(C)C)cc5)c4)n2)[C@@H](CCO)N([S@](=O)C(C)(C)C)C3)CC1 | -8.88%
59 | OC[C@@H]1[C@@H](c2ccc(C#CC3(O)CCCC3)cc2)[C@@H]2CN(Cc3cncnc3)CCCCN12 | -3.24%
60 | O=C(c1ccncc1)N1CC[C@@H]2[C@H]1c1cc(Br)ccc1N[C@@H]2CO | -16.8%
61 | CO[C@@H]1CN(C)C(=O)c2cc(NC(=O)C3CC3)ccc2OC[C@H](C)N(Cc2ccc(F)cc2)C[C@@H]1C | 0.205%
62 | CCC(=O)N1C[C@@H](C)[C@H](OC)CN(C)C(=O)c2ccc(NC(=O)c3ccc(F)cc3)cc2OC[C@@H]1C | -5.87%
63 | COc1cccc(S(=O)(=O)Nc2ccc3c(c2)[C@@H]2C[C@@H](CC(=O)NC4CCCCC4)O[C@H](CO)[C@@H]2O3)c1 | 2.9%
64 | O=C(N[C@H]1CC[C@@H](CCNS(=O)(=O)c2ccccc2)O[C@H]1CO)c1cccnc1 | -5.13%
65 | C[C@@H]1CN([C@@H](C)CO)C(=O)c2cc(NS(=O)(=O)c3cn(C)cn3)ccc2O[C@@H](C)CCCCO[C@H]1CN(C)S(=O)(=O)c1cn(C)cn1 | 1.43%
